Assay results reported in ChEMBL document CHEMBL1151697, “Synthesis and structure-activity relationships for biphenyl H3 receptor antagonists with moderate anti-cholinesterase activity” (Bioorg Med Chem, 2008).
The source made the active and inactive calls. The rule behind the calls is not given here.

Tests used:
SK-N-MC [1] = assay: Cytotoxicity against human SK-N-MC cells at 10 uM after 6 hrs by MTT test; type: functional, cell-based
Procedure, shortened: (§1)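 MTT viability test: SK-N-MC cells held 6 h with compound (1–10 µM) or vehicle. MTT (5 mg/ml stock) added for 3 h, cells washed in PBS, formazan dissolved in 0.1 N HCl in isopropanol, absorbance read at 570 nm. Viability given relative to control.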

SK-N-MC [2] = assay: Cytotoxicity against human SK-N-MC cells at 1 uM after 6 hrs by MTT test; type: functional, cell-based; procedure, shortened: as §1
[3] = target: Histamine H2 receptor (Cavia porcellus) (UniProt P47747); assay: Antagonist activity at histamine H2 receptor in guinea pig atrium assessed as changes in rate of spontaneous beat at upto 3 uM; type: functional, tissue-based; settings: Cardiac atrium
Histamine H2 receptor (Cavia porcellus), sequence (P47747 whole entry): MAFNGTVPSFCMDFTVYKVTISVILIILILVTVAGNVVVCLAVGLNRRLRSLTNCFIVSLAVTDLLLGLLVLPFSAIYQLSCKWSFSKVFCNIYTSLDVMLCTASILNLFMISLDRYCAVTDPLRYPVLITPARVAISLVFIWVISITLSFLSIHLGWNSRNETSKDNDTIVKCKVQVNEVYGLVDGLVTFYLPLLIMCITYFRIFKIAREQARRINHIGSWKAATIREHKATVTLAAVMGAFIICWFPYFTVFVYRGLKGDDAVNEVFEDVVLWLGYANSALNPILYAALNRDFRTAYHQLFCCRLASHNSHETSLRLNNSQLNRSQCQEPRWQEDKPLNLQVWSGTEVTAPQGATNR
Procedure, shortened: (§2)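 Guinea-pig atria (H2) in Ringer–Locke at 31 °C (mM: NaCl 154.0, KCl 5.6, CaCl2 1.08, NaHCO3 5.95, glucose 11.1), gassed 95% O2–5% CO2. Spontaneous beating rate recorded by cardiotachograph. Cumulative dimaprit curves (0.1–100 µM) run without and with compound up to 10 µM. Affinity given as pKB by Furchgott, or as pD2′ by Van Rossum if non-surmountable.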

[4] = target: T1, Acetylcholinesterase (Rattus norvegicus) (UniProt P37136); assay: Inhibition of acetylcholinesterase in Wistar rat brain homogenate at upto 10 uM by Ellman's method; type: tissue-based
T1 sequence (whole entry): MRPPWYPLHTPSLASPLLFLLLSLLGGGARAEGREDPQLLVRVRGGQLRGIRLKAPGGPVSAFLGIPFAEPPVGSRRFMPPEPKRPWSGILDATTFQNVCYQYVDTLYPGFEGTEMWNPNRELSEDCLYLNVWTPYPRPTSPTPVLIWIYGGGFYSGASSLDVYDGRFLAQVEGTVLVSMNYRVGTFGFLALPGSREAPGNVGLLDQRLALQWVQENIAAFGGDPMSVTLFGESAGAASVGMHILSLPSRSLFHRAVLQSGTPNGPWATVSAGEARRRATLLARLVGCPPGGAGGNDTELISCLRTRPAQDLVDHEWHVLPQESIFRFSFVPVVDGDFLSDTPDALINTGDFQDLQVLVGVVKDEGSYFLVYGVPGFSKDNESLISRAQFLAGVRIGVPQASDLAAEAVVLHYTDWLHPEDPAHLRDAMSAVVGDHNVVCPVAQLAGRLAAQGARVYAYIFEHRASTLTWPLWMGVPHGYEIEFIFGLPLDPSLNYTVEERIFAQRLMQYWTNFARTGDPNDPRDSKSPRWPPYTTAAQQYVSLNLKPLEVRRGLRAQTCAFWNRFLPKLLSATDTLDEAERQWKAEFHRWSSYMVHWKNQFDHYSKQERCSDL

[5] = target: Histamine H3 receptor (Cavia porcellus) (UniProt Q9JI35); assay: Antagonist activity at histamine H3 receptor in electrically-stimulated guinea pig ileum assessed as inhibition of (R)-alpha-methylhistamine-induced twitch contraction in presence of 1 uM mepyramine; type: functional, tissue-based
Histamine H3 receptor (Cavia porcellus), sequence (Q9JI35 whole entry): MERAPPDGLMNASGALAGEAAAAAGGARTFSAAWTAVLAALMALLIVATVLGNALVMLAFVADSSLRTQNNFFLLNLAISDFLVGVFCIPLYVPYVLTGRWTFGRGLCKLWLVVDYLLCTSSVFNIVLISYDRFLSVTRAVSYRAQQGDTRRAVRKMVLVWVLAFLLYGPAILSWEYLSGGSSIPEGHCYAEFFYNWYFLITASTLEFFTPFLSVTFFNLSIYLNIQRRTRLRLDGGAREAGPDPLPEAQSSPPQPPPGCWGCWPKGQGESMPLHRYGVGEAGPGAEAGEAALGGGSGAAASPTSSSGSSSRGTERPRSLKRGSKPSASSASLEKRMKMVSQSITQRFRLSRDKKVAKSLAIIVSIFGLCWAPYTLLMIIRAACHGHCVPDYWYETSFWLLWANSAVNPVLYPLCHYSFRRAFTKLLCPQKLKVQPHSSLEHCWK
Procedure, shortened: (§3)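 Guinea-pig ileum, electrically stimulated (0.1 Hz, 1 ms, submaximal voltage). Twitch inhibition by cumulative (R)-α-methylhistamine (1 nM to 1 µM) with 1 µM mepyramine present. Compounds tested at 1 nM to 30 µM. Potency as pKB from Furchgott's equation, or as pD2′ (Van Rossum) for non-surmountable antagonism.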

Histamine H3 receptor [6] = target: T2, Histamine H3 receptor (Homo sapiens, UniProt Q9Y5N1); assay: Displacement of [3H]RAMHA from human histamine H3 receptor expressed in SK-N-MC cells; type: cell-based
T2 sequence (Q9Y5N1 whole entry): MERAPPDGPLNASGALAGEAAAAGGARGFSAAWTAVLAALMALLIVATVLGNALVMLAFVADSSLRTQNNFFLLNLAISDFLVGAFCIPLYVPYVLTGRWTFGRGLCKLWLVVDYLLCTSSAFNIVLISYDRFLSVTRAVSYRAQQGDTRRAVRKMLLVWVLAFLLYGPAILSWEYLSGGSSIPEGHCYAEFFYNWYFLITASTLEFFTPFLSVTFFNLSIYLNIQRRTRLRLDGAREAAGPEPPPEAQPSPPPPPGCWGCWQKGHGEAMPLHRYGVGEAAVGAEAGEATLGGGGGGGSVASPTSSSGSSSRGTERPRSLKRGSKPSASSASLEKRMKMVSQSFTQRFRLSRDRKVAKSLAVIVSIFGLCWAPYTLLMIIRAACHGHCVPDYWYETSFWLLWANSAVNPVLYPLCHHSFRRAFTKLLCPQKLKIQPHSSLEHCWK
Procedure, shortened: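 SK-N-MC membranes bearing human H3 incubated 60 min at room temperature with 0.5 nM [3H]-(R)-α-methylhistamine and competitor (0.01 nM to 10 µM). Rapid filtration, two washes in ice-cold 50 mM Tris–HCl/5 mM EDTA. Nonspecific binding with 10 µM histamine. pKi via Cheng–Prusoff; means of 4–6 experiments.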

Histamine H3 receptor [7] = target: T2, Histamine H3 receptor; assay: Antagonist activity at human histamine H3 receptor expressed in SK-N-MC cells by CRE-mediated beta-galactosidase reporter gene assay administered 10 mins before (R)-alpha-methylhistamine challenge after 6 hrs; type: functional, cell-based
Procedure, shortened: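 SK-N-MC cells stably carrying human H3 and a β-galactosidase reporter. Compound added to medium, forskolin 5 min later, then (R)-α-methylhistamine 10 min after compound; 6 h at 37 °C. Cells lysed in phosphate assay buffer (pH 8) with 0.5% Triton and 40 mM β-mercaptoethanol; β-galactosidase read at 570 nm. Means of 4–6 experiments.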

Histamine H4 receptor [8] = target: T3, Histamine H4 receptor (Homo sapiens, UniProt Q9H3N8); assay: Displacement of [3H]histamine from human histamine H4 receptor expressed in SK-N-MC cells at upto 10 uM
T3 sequence (Q9H3N8 whole entry): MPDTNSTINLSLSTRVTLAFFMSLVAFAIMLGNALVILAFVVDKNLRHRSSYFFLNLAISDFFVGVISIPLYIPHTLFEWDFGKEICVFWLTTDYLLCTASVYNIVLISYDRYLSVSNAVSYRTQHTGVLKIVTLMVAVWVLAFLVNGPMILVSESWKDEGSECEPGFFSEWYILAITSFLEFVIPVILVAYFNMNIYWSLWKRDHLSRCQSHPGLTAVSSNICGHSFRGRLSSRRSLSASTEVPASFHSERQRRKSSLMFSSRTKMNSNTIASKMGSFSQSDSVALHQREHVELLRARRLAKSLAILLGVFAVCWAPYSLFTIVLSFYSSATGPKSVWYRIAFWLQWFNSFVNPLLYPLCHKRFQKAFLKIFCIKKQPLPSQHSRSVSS

Histamine H3 receptor [9] = target: Histamine H3 receptor (Rattus norvegicus, UniProt Q9QYN8); assay: Displacement of [3H]RAMHA from histamine H3 receptor in Wistar rat brain membrane; type: cell membranes
Histamine H3 receptor (Rattus norvegicus, UniProt Q9QYN8), sequence (Q9QYN8 whole entry): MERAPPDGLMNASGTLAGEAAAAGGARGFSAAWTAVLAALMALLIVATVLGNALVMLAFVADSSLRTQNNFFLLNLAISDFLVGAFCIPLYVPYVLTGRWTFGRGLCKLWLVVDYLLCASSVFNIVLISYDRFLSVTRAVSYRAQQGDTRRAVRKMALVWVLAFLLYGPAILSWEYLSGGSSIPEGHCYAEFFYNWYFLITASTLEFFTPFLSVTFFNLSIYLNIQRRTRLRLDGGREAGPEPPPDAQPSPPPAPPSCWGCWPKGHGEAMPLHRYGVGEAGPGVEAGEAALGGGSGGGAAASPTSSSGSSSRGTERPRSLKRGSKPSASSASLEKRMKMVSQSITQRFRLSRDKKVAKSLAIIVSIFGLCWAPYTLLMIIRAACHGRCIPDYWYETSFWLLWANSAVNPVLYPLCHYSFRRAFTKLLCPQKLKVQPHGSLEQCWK
Procedure, shortened: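 Membranes from male Wistar rat brain (150–200 g) incubated 45 min with 0.5 nM [3H]RAMHA and compound (0.03 nM to 10 µM) in 50 mM Tris–HCl pH 7.4, 50 mM NaCl, 0.5 mM EDTA. Vacuum filtration, two ice-cold buffer rinses. Nonspecific binding set with 10 µM thioperamide. pKi by Cheng–Prusoff.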

[10] = target: Histamine H1 receptor (Cavia porcellus) (UniProt P31389); assay: Antagonist activity at histamine H1 receptor in guinea pig terminal ileum at upto 10 uM; type: functional, tissue-based
Histamine H1 receptor (Cavia porcellus), sequence (P31389 whole entry): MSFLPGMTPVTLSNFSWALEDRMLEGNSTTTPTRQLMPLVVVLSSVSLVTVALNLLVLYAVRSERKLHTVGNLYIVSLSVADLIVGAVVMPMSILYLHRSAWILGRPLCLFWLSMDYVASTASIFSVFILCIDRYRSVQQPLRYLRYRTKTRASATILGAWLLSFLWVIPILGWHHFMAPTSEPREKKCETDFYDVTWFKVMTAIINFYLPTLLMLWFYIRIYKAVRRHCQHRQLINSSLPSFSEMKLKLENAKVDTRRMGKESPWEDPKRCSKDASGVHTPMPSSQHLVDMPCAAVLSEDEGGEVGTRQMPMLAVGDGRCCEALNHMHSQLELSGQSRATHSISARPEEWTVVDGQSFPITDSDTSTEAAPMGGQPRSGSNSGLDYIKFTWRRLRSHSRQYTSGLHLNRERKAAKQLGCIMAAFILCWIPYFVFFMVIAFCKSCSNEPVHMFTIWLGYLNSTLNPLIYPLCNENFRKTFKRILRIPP
Procedure, shortened: (§4)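 Guinea-pig (250–350 g) terminal ileum (H1) suspended isometrically in Krebs–Henseleit at 37 °C, aerated 95% O2–5% CO2. Cumulative histamine curves (1 nM to 1 µM) run without and with compound up to 10 µM. pKB (apparent pA2) from Furchgott's equation; pD2′ from Van Rossum's equation when antagonism was non-surmountable.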

[11] = target: Histamine H1 receptor (Cavia porcellus) (UniProt P31389); assay: Antagonist activity at histamine H1 receptor in guinea pig terminal ileum; type: functional, tissue-based; procedure, shortened: as §4
[12] = target: Histamine H2 receptor (Cavia porcellus) (UniProt P47747); assay: (§5) Antagonist activity at histamine H2 receptor in guinea pig atrium assessed as changes in rate of spontaneous beat; type: functional, tissue-based; settings: Cardiac atrium; procedure, shortened: as §2
Histamine H4 receptor [13] = target: T3, Histamine H4 receptor; assay: Displacement of [3H]histamine from human histamine H4 receptor expressed in SK-N-MC cells
[14] = target: Histamine H2 receptor (Cavia porcellus) (UniProt P47747); assay: Antagonist activity at histamine H2 receptor in guinea pig atrium assessed as changes in rate of spontaneous beat at upto 1 uM; type: functional, tissue-based; settings: Cardiac atrium; procedure, shortened: as §2
[15] = target: Histamine H1 receptor (Cavia porcellus) (UniProt P31389); assay: Antagonist activity at histamine H1 receptor in guinea pig terminal ileum at upto 1 uM; type: functional, tissue-based; procedure, shortened: as §4
[16] = target: Histamine H3 receptor (Cavia porcellus) (UniProt Q9JI35); assay: Antagonist activity at histamine H3 receptor in electrically-stimulated guinea pig ileum assessed as inhibition of (R)-alpha-methylhistamine-induced twitch contraction at upto 1 uM in presence of 1 uM mepyramine; type: functional, tissue-based; procedure, shortened: as §3
[17] = target: T1, Acetylcholinesterase (Rattus norvegicus); assay: Inhibition of acetylcholinesterase in Wistar rat brain homogenate at upto 1 to 100 uM by Ellman's method; type: tissue-based
Procedure, shortened: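 Male Wistar rat (150–200 g) brain homogenate in 0.1 M phosphate buffer (pH 8.0) with DTNB (5 mM) and compound at 1–100 µM. Reaction started at 37 °C by adding acetylthiocholine (75 mM solution) and stopped after 15 min with 4% formalin. 5-Thio-2-nitrobenzoate absorbance at 412 nm. Percent inhibition versus control; reported as pIC50.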

Acetylcholinesterase = target: T4, Acetylcholinesterase (Rattus norvegicus, UniProt P37136); assay: Inhibition of acetylcholinesterase in Wistar rat brain homogenate by Ellman's method; type: tissue-based
T4 sequence (P37136 whole entry): T1 sequence (whole entry)

[18] = target: Histamine H2 receptor (Cavia porcellus) (UniProt P47747); assay: Antagonist activity at histamine H2 receptor in guinea pig atrium assessed as changes in rate of spontaneous beat at upto 10 uM; type: functional, tissue-based; settings: Cardiac atrium; procedure, shortened: as §2
[19] = target: Histamine H2 receptor (Cavia porcellus) (UniProt P47747); assay: Antagonist activity at histamine H2 receptor in guinea pig atrium assessed as changes in rate of spontaneous beat at upto 0.1 uM; type: functional, tissue-based; settings: Cardiac atrium; procedure, shortened: as §2
Histamine H2 receptor = Histamine H2 receptor (Cavia porcellus, UniProt P47747); assay: as §5; type: functional, tissue-based, Cardiac atrium; procedure, shortened: as §2
Histamine H2 receptor, sequence (P47747 whole entry): as the sequence (P47747 whole entry) above

SMILES | Activity (SK-N-MC [1]) | Activity (SK-N-MC [2]) | Activity [4] | pKb [5] | Ki (Histamine H3 receptor [6]) | pKb (Histamine H3 receptor [7]) | Activity (Histamine H4 receptor [8]) | Ki (Histamine H3 receptor [9]) | pKb [11] | Ki (Histamine H4 receptor [13]) | Activity [14] | inhibition [17] | IC50 (Acetylcholinesterase) | pD2 [11] | further results
CN(C)Cc1ccc(-c2ccc(CN3CCCCC3)cc2)cc1 | Not toxic | Not toxic | inactive | 9.05 | 2.19 nM | 8.92 | inactive | 1.32 nM | – | – | – | – | – | – | Activity [3]: inactive; Activity [10]: inactive
c1cc(-c2ccc(CCN3CCCCC3)cc2)ccc1CCN1CCCCC1 | Not toxic | Not toxic | inactive | 8.43 | – | 8.5 | inactive | – | 5.32 | – | – | – | – | – | pKb [12]: 6.38
CCCCCNCc1ccc(-c2ccc(CNCCCCC)cc2)cc1 | Not toxic | Not toxic | inactive | – | – | 6.51 | – | – | – | 6460 nM | inactive | – | – | – | Activity [15]: inactive; Activity [16]: inactive
CN(Cc1ccc(-c2ccc(CN(C)C3CCCCC3)cc2)cc1)C1CCCCC1 | Not toxic | Not toxic | – | 7.45 | – | 7.27 | – | – | – | 6460 nM | inactive | 57% | 1660 nM | 5.24 | –
CC1CC(C)CN(Cc2ccc(-c3ccc(CN4CCCCC4)cc3)cc2)C1 (centres undefined) | Not toxic | Not toxic | – | 9.02 | 0.871 nM | 8.48 | inactive | 2.4 nM | 6.15 | – | – | 91% | 2400 nM | – | Activity [3]: inactive
N#Cc1ccc(OCc2ccc(-c3ccc(CN4CCCCC4)cc3)cc2)cc1 | Not toxic | Not toxic | inactive | 7.27 | 75.9 nM | 7.27 | inactive | 70.8 nM | – | – | inactive | – | – | – | Activity [10]: inactive
CC(=O)N1CCN(Cc2ccc(-c3ccc(CN4CCN(C(C)=O)CC4)cc3)cc2)CC1 | Not toxic | Not toxic | inactive | – | – | 6.7 | inactive | – | – | – | – | – | – | 4.81 | Activity [18]: inactive; Activity [16]: inactive
CN(Cc1ccccc1)Cc1ccc(-c2ccc(CN3CCCCC3)cc2)cc1 | Not toxic | Not toxic | – | 7.34 | 6.76 nM | 7.98 | inactive | 14.1 nM | – | – | – | 79% | 3160 nM | 4.75 | Activity [19]: inactive
CC1CCN(CCc2ccc(-c3ccc(CCN4CCC(C)CC4)cc3)cc2)CC1 | Not toxic | Not toxic | inactive | 7.43 | 16.6 nM | 8.17 | inactive | 55 nM | 5.85 | – | – | – | – | – | Activity [19]: inactive
c1cc(-c2ccc(CNC3CCCCC3)cc2)ccc1CNC1CCCCC1 | Not toxic | Not toxic | – | 5.82 | – | 6.54 | inactive | – | – | – | inactive | 70% | 5130 nM | – | Activity [15]: inactive
CCCN(CCC)Cc1ccc(-c2ccc(CN(CCC)CCC)cc2)cc1 | Not toxic | Not toxic | – | 8.78 | 9.33 nM | 7.8 | – | 3.16 nM | 5.54 | – | – | – | – | – | EC50 (Histamine H2 receptor): 3390 nM
c1cc(-c2ccc(CN3CCCCC3)cc2)ccc1CN1CCCCC1 | Not toxic | Not toxic | – | 8.58 | 3.39 nM | 8.77 | – | – | – | 25100 nM | – | 82% | 5890 nM | 4.84 | Activity [18]: inactive
CC1CC(C)CN(Cc2ccc(-c3ccc(CN4CC(C)CC(C)C4)cc3)cc2)C1 (centres undefined) | Not toxic | Not toxic | inactive | – | – | 6.19 | – | – | – | 13800 nM | – | – | – | 5.08 | Activity [18]: inactive
